What was measured:
[1] = test system: 10 DUBs or DUB-like proteases, including USP14 and OTUB1; experiment: Inhibitor specificity assay; assay type: biochemical, Human; conditions: 19 at 10 μM, Ub-Rho substrate
[2] = test system: NF-κB activation perturbed by SCoV2 PLpro; experiment: NF-κB activity luciferase-reporting assay; assay type: cell-based, Human
hACE2-HeLa cells = experiment: Cytotoxicity, CellTiter-Glo viability assay; assay type: cell-based, Human; conditions: 10 μM, 72 h
Method in brief: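 hACE2-HeLa cells grown in DMEM with 10% FBS and penicillin-streptomycin at 37°C, 5% CO2, and passaged before confluency. 2 x 10^3 cells/well were seeded in 384-well format and exposed to test compound at a range of concentrations for 72 h. Viability was read by CellTiter-Glo luminescence.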

[3] = Metabolic stability in mouse liver microsomes; assay type: in vitro ADME
Method in brief: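 It was then split into 7 aliquots, each given NADPH (3 mM solution added) or PBS alone and incubated at 37°C. Samples were diluted 1:1 with water and analysed by LC-MS.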

[4] = Stability in mouse plasma; assay type: in vitro ADME
SCoV2 [5] = conditions: hACE2-HeLa cells
SCoV2 [6] = experiment: microbe, parasite or virus in culture; conditions: Severe acute respiratory syndrome coronavirus 2, read-out: IC50 (inhibition of SCoV2 replication)
SCoV2 [7] = experiment: SCoV2 replication in hACE2-HeLa cells, NP western blot; assay type: cell-based, SARS-CoV2 (SZ02); conditions: 5 μM, 48 h

Which results are given for C[C@H](c1cccc2ccccc12)N1CCC(C(=O)NCc2cc(F)cc(NC(=O)N3CCN(C)CC3)c2)CC1 [Inhibitor 19, (R)-N-(3-fluoro-5-((1-(1-(naphthalen-1-yl)ethyl)piperidine-4-carboxamido)methyl)phenyl)-4-methylpiperazine-1-carboxamide]?
inhibition of DUBs or DUB-like proteases [1]: none of these 10 proteases were significantly inhibited; recovery of NF-κB activation level [2]: significantly recover; cytotoxicity (in words) (hACE2-HeLa cells): neither 17 nor 19 showed detectable cytotoxicity; half-life at 1 μM [3]: 28 min; half-life at 8.35 μM [4]: > 120 min; therapeutic index (CC50/IC50) (SCoV2 [5]): over 55; inhibition of SCoV2 replication (in words) (SCoV2 [5]; spike immunostaining): significantly inhibit SCoV2 replication even at 400 nM; IC50 (SCoV2 [6]): 182 nM

For C[C@H](c1cccc2ccccc12)N1CCC(C(=O)NCc2cccc(F)c2)CC1 [Inhibitor 11, (R)-N-(3-fluorobenzyl)-1-(1-(naphthalen-1-yl)ethyl)piperidine-4-carboxamide], which “NP level in infected hACE2-HeLa cells” value (SCoV2 [7]) is on record?
Its value is “strongest”.
